# Experimental data gathered from unrelated publications.
# Each line is one published result; the experiments were not run side by side.
# Target: Proto-oncogene tyrosine-protein kinase ROS (ROS1, Homo sapiens, UniProt P08922)
SMILES,assay,setting,measurement,value
O=C1NC(=O)c2cc(Nc3ccc(F)cc3)c(Nc3ccc(F)cc3)cc21,cell-free assay,0.5 µM,remaining signal,92%
CC(C)(O)[C@H]1CC[C@H](Nc2ccc3ncc(-c4cccc(C(F)(F)F)c4)n3n2)CC1,"enzyme activity, inhibitor",1 µM,remaining activity,25.1%
Cc1cc(NC(=O)c2cccc3cc(-c4cccc5[nH]nc(N)c45)ccc23)ccc1F,"enzyme activity, inhibitor",0.1 µM,activity vs control,111%
O=C(N[C@H]1CCCCC/C=C\C2C[C@@]2(C(=O)O)NC(=O)[C@@H]2C[C@@H](Oc3ccncc3)CN2C1=O)OC1CCCC1 (stereo partly drawn),"cell-free assay, competition with immobilised ligand",1 µM,remaining binding,92%
Cc1ccc(Nc2nccc(N(C)c3ccc4c(C)n(C)nc4c3)n2)cc1S(N)(=O)=O,"enzyme activity, inhibitor",0.3 µM,inhibition,3%
Cc1c[nH]c2nccc(Oc3c(F)cc(Nc4cc(Cl)nc(N)n4)cc3F)c12,"cell-free assay, competition with immobilised ligand",0.1 µM,remaining binding,96%
Nc1ncnc2occ(-c3ccc(NC(=O)Nc4cc(C(F)(F)F)ccc4F)cc3)c12,cell-free assay,20 µM,remaining signal,4.9%
COc1cc(Cl)c(C(=O)N[C@@H](CN[C@H]2CC[C@@H](N)CC2)Cc2ccc(C#N)cc2)cc1-c1ccc(CN[C@H](C)c2ccc(C)cc2)o1,"enzyme activity, inhibitor",1 µM,remaining activity,137%
COc1cc2ncnc(Nc3ccc(Oc4ccccc4)cc3C)c2cc1OC,"enzyme activity, inhibitor",1 µM,inhibition,4%
COc1cc2c(N3CCN(C(=O)Nc4ccc(OC(C)C)cc4)CC3)ncnc2cc1OCCCN1CCCCC1,cell-free assay,0.5 µM,remaining signal,90.1%
CC(=O)N1CCC(c2ccc(C(=O)NC3=NCCN3)cc2C(F)(F)F)CC1,"cell-free assay, competition with immobilised ligand",1 µM,remaining binding,99%
Cc1cnc(NC2CCOCC2)nc1-n1cnc(C(=O)NC(CN)c2cc(F)cc(Cl)c2)c1 (stereo not drawn),"enzyme activity, inhibitor, radiometric",1 µM,remaining activity,103%
Cc1sc(C(=O)NC2COC2)cc1-n1cc(NC(=O)Nc2c(F)cccc2Cl)cn1,"enzyme activity, inhibitor",10 µM,remaining activity,102%
CCCOc1ccc(OC)c(F)c1C(=O)c1ccc(C(=O)N[C@@H]2CNC[C@H]2NC(=O)c2ccc3[nH]ncc3c2)cc1,"enzyme activity, inhibitor",10 µM,remaining activity,105%
CCCOc1ccc([C@@H]2[C@@H](C(=O)O)[C@H](c3ccc4c(c3)OCO4)CN2CC(=O)Nc2c(CC)cccc2CC)cc1,"cell-free assay, competition with immobilised ligand",1 µM,remaining binding,90%
Cc1ccc(C(=O)NCc2ccsc2)cc1C#Cc1cn(C(C)C)c2ncnc(N)c12,"enzyme activity, inhibitor",1 µM,activity vs control,92%
CCN(CC)CCNC(=O)c1c(C)[nH]c(/C=C2\C(=O)Nc3ccc(F)cc32)c1C,"enzyme activity, inhibitor",0.3 µM,inhibition,4%
CCC(=O)N[C@@H]1CC[C@H](C(=O)N(C)c2ccc(-c3nc4ccccc4o3)cc2)C1,"cell-free assay, competition with immobilised ligand",1 µM,remaining binding,100%
F[C@@H]1CCN(c2nccc(-c3cnn4ncccc34)n2)C1,binding,1 µM,remaining binding,88%
CC(C)(C)c1nc2c(s1)c1nc(N)ncc1c1ccc(NS(=O)(=O)c3c(F)cccc3F)c(F)c12,"enzyme activity, inhibitor, radiometric",1 µM,remaining activity,109%
CCOCCn1cc(C(=O)Nc2ccc(-n3nc(-c4cccnc4)cc3C(F)(F)F)cn2)ccc1=O,"cell-free assay, competition with immobilised ligand",1 µM,remaining binding,100%
O=C1Nc2ccc(Cl)cc2C1=Cc1cc(Cl)c(O)c(Cl)c1,cell-free assay,0.5 µM,remaining signal,89.7%
CC/C(=N\NC(=O)NCc1cccc(O)c1)c1ccc(O)c(C)c1O,"enzyme activity, inhibitor",0.1 µM,inhibition,2.5%
N#Cc1ccc(Nc2ccc3[nH]c(=O)[nH]c3c2)c(Cl)c1,"cell-free assay, competition with immobilised ligand",1 µM,remaining binding,100%
CNCc1ccc(-c2cc(-c3nc(-c4ccc(S(=O)(=O)C(C)C)cc4)cnc3N)on2)cc1,"enzyme activity, inhibitor",2 µM,inhibition,4%
CO[C@@H](C)c1c(Nc2ccc([C@@H](N(C)C(=O)C3CCS(=O)(=O)CC3)C(F)(F)F)cc2)cnc2cc(Cl)nn12,"cell-free assay, competition with immobilised ligand",1 µM,remaining binding,82%
COc1ccc(COc2ccc(Cc3cnc(N)nc3N)cc2OC)cc1,cell-free assay,0.5 µM,remaining signal,99.9%
